How the values were obtained:
Beta-secretase 1 [1] = molecular target: T1, Beta-secretase 1 (Homo sapiens, UniProt P56817); test: Inhibition of recombinant human BACE1 (1 to 460 residues) expressed in baculovirus infected insect cells using rhodamine-EVNLDAEFK peptide as substrate measured after 60 mins by FRET assay
Method in brief: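 Enzyme 1 U/mL in 50 mM sodium acetate pH 4.5 with 750 nM substrate (Swedish-mutant peptide, KM 20 µM); screening at 30, 10, 3, 1 and 0.3 µM, 3.3% DMSO final. Incubated in the dark at 25 °C, stopped with 2.5 M sodium acetate; fluorescence ex 545/em 585 nm. IC50 from nonlinear fit of RFU/h versus log concentration; mean of 3 experiments.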

Beta-secretase 1 [2] = molecular target: T1, Beta-secretase 1; test: Inhibition of BACE1 in human H4 cells expressing human APP K595N/M596L double mutant assessed as decrease in amyloid beta 42 and amyloid beta 40 level after overnight incubation by ELISA method; assay type: cell-based; conditions: for inhibition: concentration not given here
Method in brief: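 H4 neuroglioma cells seeded 2x10^5 per well, grown 24 h (5% CO2, humidified), then exposed overnight to increasing compound concentrations; 1% DMSO negative control, R-flurbiprofen positive control. Supernatant Aβ42 and Aβ40 captured with biotinylated 4G8 plus C-terminal-specific rabbit antibodies, streptavidin magnetic beads, electrochemiluminescence readout. EC50 = concentration halving Aβ production; mean of ≥3 experiments ± SD.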

T1 sequence (P56817 whole entry, the tested form may be a part): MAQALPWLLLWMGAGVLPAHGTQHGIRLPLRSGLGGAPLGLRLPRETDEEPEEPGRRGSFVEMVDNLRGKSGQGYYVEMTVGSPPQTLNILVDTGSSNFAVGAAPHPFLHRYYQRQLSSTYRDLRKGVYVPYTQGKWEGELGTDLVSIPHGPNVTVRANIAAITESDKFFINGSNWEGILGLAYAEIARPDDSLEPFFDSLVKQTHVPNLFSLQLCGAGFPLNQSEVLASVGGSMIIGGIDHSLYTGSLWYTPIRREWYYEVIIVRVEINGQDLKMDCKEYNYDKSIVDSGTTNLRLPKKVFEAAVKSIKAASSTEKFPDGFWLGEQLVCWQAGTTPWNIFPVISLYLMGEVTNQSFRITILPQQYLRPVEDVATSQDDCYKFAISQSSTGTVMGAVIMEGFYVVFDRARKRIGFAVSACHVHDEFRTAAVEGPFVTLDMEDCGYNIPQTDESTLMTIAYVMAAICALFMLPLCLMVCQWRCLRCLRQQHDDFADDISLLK

SMILES	IC50 (Beta-secretase 1 [1]) [nM]	EC50 (Beta-secretase 1 [2]) [nM]	inhibition (Beta-secretase 1 [2]) [%]
O=C(Nc1ccncc1)c1cccc(-c2cnc(-c3c[nH]c4ccccc34)[nH]2)c1	660	590	70
Fc1ccc2nc(-c3cccc(-c4cnc(-c5c[nH]c6cc(OC(F)(F)F)ccc56)[nH]4)c3)[nH]c2c1	120	290	87
O=C(Nc1cccc(-c2cnc(-c3c[nH]c4cc(F)ccc34)[nH]2)c1)c1cccnc1	130	410	82
O=C(Nc1cccnc1)c1cccc(-c2cnc(-c3c[nH]c4ccccc34)[nH]2)c1	310	880	42
O=C(Nc1cccc(-c2cnc(-c3c[nH]c4ccccc34)[nH]2)c1)c1cccnc1	220	480	75
Fc1ccc(-c2cnc(-c3cccc(-c4cnc(-c5c[nH]c6cc(OC(F)(F)F)ccc56)[nH]4)c3)[nH]2)cc1	180	670	77

Now those with a lower IC50 (Beta-secretase 1 [1]), led by results:

IC50 (Beta-secretase 1 [1]) [nM]	EC50 (Beta-secretase 1 [2]) [nM]	inhibition (Beta-secretase 1 [2]) [%]	SMILES
85	350	90	Fc1ccc2nc(-c3cccc(-c4cnc(-c5c[nH]c6cc(F)ccc56)[nH]4)c3)[nH]c2c1
75	810	86	Fc1ccc(-c2cnc(-c3cccc(-c4cnc(-c5c[nH]c6cc(F)ccc56)[nH]4)c3)[nH]2)cc1
110	1210	64	O=C(Nc1ccccc1)c1cccc(-c2cnc(-c3c[nH]c4ccccc34)[nH]2)c1
98	1330	69	O=C(Nc1ccc(F)cc1)c1cccc(-c2cnc(-c3c[nH]c4ccccc34)[nH]2)c1
